The test system of the first data set is Clostridium perfringens. Kind of data set: Prodrug activation in Clostridium perfringens assessed as prednisolone release under anaerobic conditions at 50 uM up to 24 hrs by HPLC analysis. The data set is classed as organism-based.
Settings: not given; call rule not given here
In a few lines:
(§1)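 C. perfringens grown overnight on brain heart infusion (BHI) agar, then colonies were suspended in BHI broth to OD600 0.9–1.1. Compound incubated in the suspension under anaerobic conditions, pH 7.4, 37 °C, with a no-bacteria BHI control. Aliquots taken at 0, 2, 4, 6 and 24 h and centrifuged at 10,000 rpm for 10 min. Supernatants were stored at −20 °C, then HPLC for prodrug and released parent drug (n = 3).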
For the compound `C[C@]12C=CC(=O)C=C1CC[C@@H]1[C@@H]2[C@@H](O)C[C@@]2(C)[C@H]1CC[C@]2(O)C(=O)COC(=O)CCc1ccccc1`, the Drug metabolism entry is “Not Active”.

Take `CCCC1O[C@@H]2C[C@H]3[C@@H]4CCC5=CC(=O)C=C[C@]5(C)[C@H]4[C@@H](O)C[C@]3(C)[C@]2(C(=O)COC(=O)Cc2ccccc2[N+](=O)[O-])O1` (stereo not given in full): the Drug metabolism entry is “Active”.

For `CCCC1O[C@@H]2C[C@H]3[C@@H]4CCC5=CC(=O)C=C[C@]5(C)[C@H]4[C@@H](O)C[C@]3(C)[C@]2(C(=O)COC(=O)CCc2ccccc2[N+](=O)[O-])O1` (stereo not given in full), the Drug metabolism entry is “Not Active”.

With `C[C@]12C=CC(=O)C=C1CC[C@@H]1[C@@H]2[C@@H](O)C[C@@]2(C)[C@H]1CC[C@]2(O)C(=O)COC(=O)CCc1ccccc1[N+](=O)[O-]`, the Drug metabolism result is given as “Active”.

As to `C[C@]12C=CC(=O)C=C1CC[C@@H]1[C@@H]2[C@@H](O)C[C@@]2(C)[C@H]1CC[C@]2(O)C(=O)COC(=O)Cc1ccccc1[N+](=O)[O-]`, the Drug metabolism result is listed as “Active”.

A further data set has as its system Clostridium perfringens. Kind of data set: Prodrug activation in Clostridium perfringens assessed as celecoxib release under anaerobic conditions at 50 uM up to 24 hrs by HPLC analysis.
Settings: not given
The data set is classed as organism-based. In a few lines: as §1
As for `Cc1ccc(-c2cc(C(F)(F)F)nn2-c2ccc(S(=O)(=O)NC(=O)CCc3ccccc3)cc2)cc1`, the Drug metabolism result is listed as “Not Active”.

Test system in another data set: not listed separately
Kind of data set: Stability of the compound in simulated human duodenal fluid up to 1500 mins by HPLC analysis. The data set is classed as ADME. The settings on record: 25 h.
As for `CCCC1O[C@@H]2C[C@H]3[C@@H]4CCC5=CC(=O)C=C[C@]5(C)[C@H]4[C@@H](O)C[C@]3(C)[C@]2(C(=O)COC(=O)Cc2ccccc2[N+](=O)[O-])O1` (stereo not given in full), the Stability result is on record as “Stable”.

`Cc1ccc(-c2cc(C(F)(F)F)nn2-c2ccc(S(=O)(=O)NC(=O)Cc3ccccc3[N+](=O)[O-])cc2)cc1`: the Stability entry is reported as “Stable”.

As to `CCCC1O[C@@H]2C[C@H]3[C@@H]4CCC5=CC(=O)C=C[C@]5(C)[C@H]4[C@@H](O)C[C@]3(C)[C@]2(C(=O)COC(=O)CCc2ccccc2[N+](=O)[O-])O1` (stereo not given in full), the Stability entry is recorded as “Stable”.

`Cc1ccc(-c2cc(C(F)(F)F)nn2-c2ccc(S(=O)(=O)NC(=O)CCc3ccccc3[N+](=O)[O-])cc2)cc1`: the Stability entry is listed as “Stable”.

On to `C[C@]12C=CC(=O)C=C1CC[C@@H]1[C@@H]2[C@@H](O)C[C@@]2(C)[C@H]1CC[C@]2(O)C(=O)COC(=O)CCc1ccccc1[N+](=O)[O-]`, for which the Stability entry is “Stable”.

In the case of `C[C@]12C=CC(=O)C=C1CC[C@@H]1[C@@H]2[C@@H](O)C[C@@]2(C)[C@H]1CC[C@]2(O)C(=O)COC(=O)Cc1ccccc1[N+](=O)[O-]`, the Stability result was “Stable”.

Test system in another data set: not listed separately
Put plainly: Stability of the compound in simulated human gastric juices up to 1500 mins by HPLC analysis. The data set is classed as ADME, Gastric juice. The following applies: 25 h.
As to `CCCC1O[C@@H]2C[C@H]3[C@@H]4CCC5=CC(=O)C=C[C@]5(C)[C@H]4[C@@H](O)C[C@]3(C)[C@]2(C(=O)COC(=O)Cc2ccccc2[N+](=O)[O-])O1` (stereo not given in full), the Stability entry is “Stable”.

Regarding `Cc1ccc(-c2cc(C(F)(F)F)nn2-c2ccc(S(=O)(=O)NC(=O)Cc3ccccc3[N+](=O)[O-])cc2)cc1`, the Stability result is “Stable”.

`CCCC1O[C@@H]2C[C@H]3[C@@H]4CCC5=CC(=O)C=C[C@]5(C)[C@H]4[C@@H](O)C[C@]3(C)[C@]2(C(=O)COC(=O)CCc2ccccc2[N+](=O)[O-])O1` (stereo not given in full): the Stability result is listed as “Stable”.

For the compound `Cc1ccc(-c2cc(C(F)(F)F)nn2-c2ccc(S(=O)(=O)NC(=O)CCc3ccccc3[N+](=O)[O-])cc2)cc1`, the Stability entry was “Stable”.

`C[C@]12C=CC(=O)C=C1CC[C@@H]1[C@@H]2[C@@H](O)C[C@@]2(C)[C@H]1CC[C@]2(O)C(=O)COC(=O)CCc1ccccc1[N+](=O)[O-]`: the Stability entry was “Stable”.

With `C[C@]12C=CC(=O)C=C1CC[C@@H]1[C@@H]2[C@@H](O)C[C@@]2(C)[C@H]1CC[C@]2(O)C(=O)COC(=O)Cc1ccccc1[N+](=O)[O-]`, the Stability result is recorded as “Stable”.

Test system in another data set: not listed separately
Kind of data set: Metabolic stability in brain heart infusion medium up to 24 hrs by HPLC analysis. The data set is classed as ADME, tissue-based.
Settings: not given
In a few lines:
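Prodrug was incubated in BHI medium without bacteria under anaerobic conditions at pH 7.4 and 37 °C. Aliquots were taken at 0, 2, 4, 6 and 24 h and centrifuged at 10,000 rpm for 10 min. Supernatants were stored at −20 °C, then analysed by an HPLC method that resolves BHI components from prodrug and activation byproducts; n = 3.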
Turning to `C[C@]12C=CC(=O)C=C1CC[C@@H]1[C@@H]2[C@@H](O)C[C@@]2(C)[C@H]1CC[C@]2(O)C(=O)COC(=O)CCc1ccccc1`, the Stability result was “Stable”.

For `CCCC1O[C@@H]2C[C@H]3[C@@H]4CCC5=CC(=O)C=C[C@]5(C)[C@H]4[C@@H](O)C[C@]3(C)[C@]2(C(=O)COC(=O)Cc2ccccc2[N+](=O)[O-])O1` (stereo not given in full), the Stability result is listed as “Stable”.

Regarding `Cc1ccc(-c2cc(C(F)(F)F)nn2-c2ccc(S(=O)(=O)NC(=O)Cc3ccccc3[N+](=O)[O-])cc2)cc1`, the Stability entry was “Stable”.

Take `CCCC1O[C@@H]2C[C@H]3[C@@H]4CCC5=CC(=O)C=C[C@]5(C)[C@H]4[C@@H](O)C[C@]3(C)[C@]2(C(=O)COC(=O)CCc2ccccc2[N+](=O)[O-])O1` (stereo not given in full): the Stability result is “Stable”.

With `Cc1ccc(-c2cc(C(F)(F)F)nn2-c2ccc(S(=O)(=O)NC(=O)CCc3ccccc3[N+](=O)[O-])cc2)cc1`, the Stability result is on record as “Stable”.

For the compound `Cc1ccc(-c2cc(C(F)(F)F)nn2-c2ccc(S(=O)(=O)NC(=O)CCc3ccccc3)cc2)cc1`, the Stability result is on record as “Stable”.

`C[C@]12C=CC(=O)C=C1CC[C@@H]1[C@@H]2[C@@H](O)C[C@@]2(C)[C@H]1CC[C@]2(O)C(=O)COC(=O)CCc1ccccc1[N+](=O)[O-]`: the Stability result is listed as “Stable”.

For the compound `C[C@]12C=CC(=O)C=C1CC[C@@H]1[C@@H]2[C@@H](O)C[C@@]2(C)[C@H]1CC[C@]2(O)C(=O)COC(=O)Cc1ccccc1[N+](=O)[O-]`, the Stability entry is “Stable”.

The test system of the next data set is Caco-2. Kind of data set: Apparent permeability from apical to basolateral side of human Caco2 cells. The data set is classed as ADME, cell-based.
Settings: not given
In a few lines: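 Transport measured across the epithelial monolayer. Samples were drawn from the acceptor reservoir at 0, 30, 60 and 120 min, and fresh buffer was added each time to keep the volume constant. The donor solution was sampled at 120 min. Caffeine was run in two wells in the apical-to-basolateral direction as a routine control.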
Consider `CCCC1O[C@@H]2C[C@H]3[C@@H]4CCC5=CC(=O)C=C[C@]5(C)[C@H]4[C@@H](O)C[C@]3(C)[C@]2(C(=O)COC(=O)Cc2ccccc2[N+](=O)[O-])O1` (stereo not given in full), for which the Papp entry is listed as “permeable”.

In the case of `Cc1ccc(-c2cc(C(F)(F)F)nn2-c2ccc(S(=O)(=O)NC(=O)Cc3ccccc3[N+](=O)[O-])cc2)cc1`, the Papp result is on record as “permeable”.

Turning to `CCCC1O[C@@H]2C[C@H]3[C@@H]4CCC5=CC(=O)C=C[C@]5(C)[C@H]4[C@@H](O)C[C@]3(C)[C@]2(C(=O)COC(=O)CCc2ccccc2[N+](=O)[O-])O1` (stereo not given in full), the Papp entry is given as “impermeable”.

In the case of `Cc1ccc(-c2cc(C(F)(F)F)nn2-c2ccc(S(=O)(=O)NC(=O)CCc3ccccc3[N+](=O)[O-])cc2)cc1`, the Papp result is reported as “permeable”.
